Experiments:
[1] = target: T1, Heptosyltransferase I (HepI) (Escherichia coli, UniProt P24173); assay: Kinetic characterization of inhibition mechanism; format: biochemical
Outline: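 Rates at rising inhibitor levels fitted to a mixed (noncompetitive) equation with Ks, Ki and α. α marks preference for free enzyme (>1), ternary complex (<1) or neither (=1). It is judged from whether Km rises, falls or stays unchanged as inhibitor increases. ODLA acceptor was varied in the ODLA series.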

[2] = target: T1, Heptosyltransferase I (HepI); assay: Inhibition of HepI catalysis with substrates ODLA and ADP-Heptose; format: biochemical

T1 sequence (P24173 whole entry): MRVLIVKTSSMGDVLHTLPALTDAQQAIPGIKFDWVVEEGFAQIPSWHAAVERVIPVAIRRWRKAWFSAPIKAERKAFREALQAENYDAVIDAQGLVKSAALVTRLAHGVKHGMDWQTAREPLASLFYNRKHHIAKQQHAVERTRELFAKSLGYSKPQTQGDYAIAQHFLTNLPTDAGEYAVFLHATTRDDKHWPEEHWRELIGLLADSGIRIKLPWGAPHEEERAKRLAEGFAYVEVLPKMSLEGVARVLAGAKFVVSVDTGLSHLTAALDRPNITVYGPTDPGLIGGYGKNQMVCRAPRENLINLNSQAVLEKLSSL

Structure (SMILES)	kcat ADP-Heptose ([1]; [Inhibitor] 10 μM)	kcat ODLA ([1]; [Inhibitor] 10 μM)	kcat ADP-Heptose ([1]; [Inhibitor] 100 μM)	kcat ODLA ([1]; [Inhibitor] 100 μM)	kcat ADP-Heptose ([1]; [Inhibitor] 1000 μM)	kcat ODLA ([1]; [Inhibitor] 1000 μM)	type of inhibition against ODLA ([1]; acceptor substrate ODLA varied)	α (preference for free enzyme or ES complex) ([1]; against ADP-Heptose, α<1 = prefers ES complex)	type of inhibition against ADP-Heptose ([1]; donor substrate ADP-Heptose varied)	inhibition of HepI activity (in words) [2]
CCCC/C=C/CO[C@@H]1O[C@H](CO)[C@@H](O)[C@H](O)[C@H]1O [Compound 7, hexene-β-D-glucopyranoside]	2.8 ± 0.3 s⁻¹	1.4 ± 0.03 s⁻¹	1.6 ± 0.1 s⁻¹	1.3 ± 0.004 s⁻¹	0.76 ± 0.08 s⁻¹	0.9 ± 0.2 s⁻¹	uncompetitive inhibition	< 1	noncompetitive (mixed-competitive) inhibition	–
CCCCCCCCO[C@@H]1O[C@H](CO)[C@@H](O)[C@H](O)[C@H]1O [n-Octyl-β-D-glucopyranoside]	–	–	–	–	–	–	–	–	–	small degree of inhibition

From article PMC5885750 (Bioorganic & medicinal chemistry letters, 2018)
